Compound activity: PubChem, The Scripps Research Institute Molecular Screening Center
ABHD4 inh – inhibits mouse alpha/beta hydrolase domain 4. Q8VD66. actives 0.54% (n = 370,000). inhibition, % at 8.92 µM. purified mABHD4, FP-Rh probe fluorescence polarization;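 active = inhibition exceeding the mean over every tested compound plus 3 SD, cut at about 30% in these data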
Target sequence (Q8VD66 whole entry, looked up, the tested form may be a part): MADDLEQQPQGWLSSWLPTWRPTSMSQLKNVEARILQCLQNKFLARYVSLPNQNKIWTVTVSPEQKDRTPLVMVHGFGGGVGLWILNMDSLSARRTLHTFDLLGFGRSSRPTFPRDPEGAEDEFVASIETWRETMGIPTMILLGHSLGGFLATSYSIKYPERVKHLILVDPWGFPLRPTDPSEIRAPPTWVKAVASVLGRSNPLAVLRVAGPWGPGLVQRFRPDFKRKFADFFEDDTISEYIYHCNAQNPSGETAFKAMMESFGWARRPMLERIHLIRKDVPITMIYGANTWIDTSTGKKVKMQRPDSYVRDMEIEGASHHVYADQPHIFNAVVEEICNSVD
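Assay system: mABHD4 protein; medium: HEPES pH 7.0, NaCl, Pluronic buffer; dosing: 8.92 µM, single dose; schedule: 45 min + 60 min at 25 °C; signal: FP readout, ex 525 nm / em 598 nm; read-out: normalized percent inhibition of probe labeling; repeats: single replicate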
PRMT1 FP inh – PRMT1 (human) inhibition, primary screen | Q99873 | recombinant PRMT1, activity-based probe fluorescence polarization | inhibition, % at 2.79 µM | actives 1.3% (n = 370,000);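 active = inhibition above about 21% made by adding two undisclosed values, limit read from the data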
TCR CD3 inh – human TCR-CD3 binding inhibition; TAMRA-labeled TCR probe fluorescence, biochemical; inhibition, % at 9.4 µM; actives 0.37% (n = 360,000); AID 651800; in the data active = inhibition above about 19%;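 also: recombinant mutant TCR 2C K166C tagged with TAMRA read by polarization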
SIAE primary – human SIAE inhibition, primary screen. actives 0.69% (n = 370,000). AID 1053197. Q9HAT2. SIAE FP-Rh probe binding, fluorescence polarization. inhibition, % at 9.66 µM;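 active = inhibition above a cutoff: mean of compounds within the control limits plus 3 SD of those, cut at about 17% in these data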
rCAG binder – binds r(CAG) RNA repeats. actives 1.3% (n = 370,000). r(CAG) RNA repeat, TO-PRO-1 dye displacement fluorescence. inhibition, % at 3 µM;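 active = inhibition above the plate cutoff, the mean of all test compounds on that plate plus 3 SD, cut at about 35% in these data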;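 also: higher means more dye released from RNA so lower well fluorescence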
rCAG bind conf – r(CAG) RNA repeat binding, confirmation; shares compounds with rCAG binder; AID 652065; inhibition, % at 3 µM; TO-PRO-1 dye displacement fluorescence; actives 70% (n = 4,300);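 active = inhibition above a per-plate cutoff, the mean inhibition of sample wells plus 3 SD, cut at about 35% in these data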;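 also: loss of TO-PRO-1 fluorescence as compound displaces dye from 1x1 AA loop RNA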
dCAG dye counter – counter-screen for rCAG RNA binders: DNA CAG dye complex inhibitors | shares compounds with rCAG binder | d(CAG) DNA oligo TO-PRO-1 dye displacement, fluorescence | inhibition, % at 3 µM | actives 94% (n = 4,300);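 active = inhibition above its plate's cutoff, the mean test-well inhibition plus 3 SD, cut at about 4.8% in these data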;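 also: hits displace the dye from DNA and so lower well fluorescence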
DNA CAG DR – disrupts DNA CAG TO-PRO-1 complex in dose response. IC50, µM. shares compounds with rCAG binder. DNA CAG/GTC duplex TO-PRO-1 dye displacement fluorescence. AID 686960. actives 20% (n = 250); in the data active = IC50 below about 10 µM
Numbers stand for hits; . = inactive; / = no result given. Sampled rows, rich in hits. Any-hit rate of the full collection: about 3.3%.

SMILES	ABHD4 inh	PRMT1 FP inh	TCR CD3 inh	SIAE primary	rCAG binder	rCAG bind conf	dCAG dye counter	others
CCc1ccc(N=C2NC(=O)/C(=C/c3ccc(OCC(=O)O)cc3)S2)cc1	.	.	.	.	49	40	10
C[C@@H]1CCN(C2CC2)S(=O)(=O)c2ccc(N3CC[C@H](O)C3)cc2O1	.	.	/	.	.	/	/
COc1cc(NC(=O)c2ccno2)cc(C(=O)Nc2cccc(C(F)(F)F)c2)c1	.	.	.	.	.	/	/
Nc1ccc(N=Nc2ccccc2)c(N)n1	.	.	.	.	.	/	/
NC(CCc1ccccc1)c1csc(NC(=O)Nc2cccc(Cl)c2)n1 (stereo unspecified)	.	.	.	.	47	40	9.8
CC1(C(=O)NS(=O)(=O)c2ccc(Cl)s2)CCN1C(=O)c1ccccc1CCc1ccccc1 (stereo unspecified)	.	.	.	.	71	72	31	DNA CAG DR=3
COc1ccc(-c2nnc(SCC(=O)Nc3ccc(Oc4ccccc4)cc3)n2Cc2ccco2)cc1	.	.	/	.	.	/	/
CCN(CC)C(=O)CSc1nc2c(sc(=S)n2-c2ccc(C)cc2C)c(=O)[nH]1	.	.	.	.	39.2	46.5	14.6
Cc1ccccc1OCc1nc(-c2ccc(NC(=O)c3ccco3)cc2)no1	.	.	.	.	.	/	/
CC(=O)N1CCN(CC(=O)c2ccc(Br)cc2)CC1	.	.	.	.	.	/	/
O=C(NC1CC1)c1c(O)c2ccccc2[nH]c1=O	.	.	.	.	.	/	/
COc1ccc(OC)c(/C=C2\SC(=S)N(Cc3cccnc3)C2=O)c1	.	.	.	.	.	/	/
Cc1cc(C)nc(N2N=C(c3ccccc3)CC2=O)n1	.	.	.	.	.	/	/
CC(C)CN1C(=O)[C@@]2(CC(=O)N(C)C2c2ccccc2)c2cc(-n3cc(CN(C)C)nn3)ccc21 (stereo partly specified)	.	.	/	.	.	/	/
Cc1cc(-c2n[nH]c(=S)n2N=Cc2cccc(Oc3ccccc3)c2)n[nH]1	.	.	/	.	45.7	.	7.9
O=C(O)Cn1cc(/C=c2/sc3nc4ccccc4n3c2=O)c2ccccc21	.	.	.	.	52.0	90.0	72.8
COc1ccc2c(c1)c(=O)oc1cc(OC(C(=O)O)c3ccccc3)ccc12 (stereo unspecified)	.	.	.	.	52.3	40.7	10.1
Cc1sc(NC(=S)NC(=O)c2ccccc2)c(C#N)c1C	.	.	.	.	.	/	/
C=C(C)/C=C1/CN(Cc2ccc3c(c2)OCO3)C(=N)N1C(=O)OCc1ccccc1	.	.	/	.	.	/	/
Cc1cc(OCC(=O)NC(Cc2c[nH]c3ccc(O)cc23)C(=O)O)c2c(C)c(C)c(=O)oc2c1 (stereo unspecified)	.	.	.	.	.	/	/
COc1ccc(Cl)cc1Nc1nc(-c2sc(NC(=O)c3ccco3)nc2C)cs1	.	.	.	.	35.4	.	17.0
N#C/C(=N\Nc1ccc(S(=O)(=O)N2CCCCCC2)cc1)C(N)=S	.	.	.	.	45.0	44.0	13.9
Cc1cc2nc(-c3cccc(Br)c3)c(Cc3cccc(Cl)c3)n2c(C)c1Br	.	.	.	.	39.6	.	5.9
Clc1ccc(-n2c(SCc3cccc4ccccc34)nnc2-c2cccnc2)cc1	.	.	/	.	.	/	/
Cc1cccc(NS(=O)(=O)c2ccc3[nH]c(=O)cc(C(=O)OC(C)C(=O)Nc4ccc([N+](=O)[O-])cc4)c3c2)c1 (stereo unspecified)	.	.	.	.	46.0	36.3	16.9
